# ChEMBL document CHEMBL1137810, “Dammarane-type Saponins from Panax japonicus and their neurite outgrowth activity in SK-N-SH cells” (J Nat Prod, 2002)
# Legend:
# SK-N-SH [1] = assay: Induction of neurite outgrowth in human SK-N-SH cells at 100 uM after 5 days relative to control; format: functional
# Summary of the method: (§1)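 SK-N-SH cells were plated at 4.7 × 10^4 cell/mL in gridded 60 mm dishes. Compound was added once at the start of culture, with 0.1% DMSO vehicle as control. After 5 days, 100-300 cells in four 650 × 430 µm areas were scored for the percentage bearing neurites longer than 50 µm, expressed as % of control. Values are mean ± sem of eight sights; Student's t-test, P < 0.05.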
# SK-N-SH [2] = assay: Induction of neurite outgrowth in human SK-N-SH cells at 10 uM after 5 days relative to control; format: functional; summary of the method: as §1
# SK-N-SH [3] = assay: Cytotoxicity against human SK-N-SH cells at 100 uM; format: cell-based
# SK-N-SH [4] = assay: Effect on neurite outgrowth activity in human SK-N-SH cells assessed as increase in number of vericosites at 100 uM after 5 days; format: functional
# Summary of the method: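 Human SK-N-SH cells plated at 4.7 × 10^4 cell/mL in gridded 60 mm dishes. Compound added once at culture start at 100 µM; vehicle 0.1% DMSO. Cells examined after 5 days in four areas (650 × 430 µm). Varicosity number counted per cell, 40 cells per value, mean ± sem. Compared with control by Student's t-test, P < 0.05.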
Compound,Activity (SK-N-SH [1]),other results
CC(C)(O)[C@@H]1CC[C@@](C)([C@H]2CC[C@]3(C)[C@@H]2[C@H](O)C[C@@H]2[C@@]4(C)CC[C@H](O)C(C)(C)[C@@H]4[C@@H](O[C@@H]4O[C@H](CO)[C@@H](O)[C@H](O)[C@H]4O)C[C@]23C)O1,91.4%,
CC(C)(O)[C@@H]1CC[C@@](C)([C@H]2CC[C@]3(C)[C@@H]2[C@H](O)C[C@@H]2[C@@]4(C)CC[C@H](O)C(C)(C)[C@@H]4[C@@H](O[C@@H]4O[C@H](CO[C@H]5O[C@H](CO)[C@@H](O)[C@H](O)[C@H]5O)[C@@H](O)[C@H](O)[C@H]4O[C@@H]4OC[C@@H](O)[C@H](O)[C@H]4O)C[C@]23C)O1,104.1%,
C[C@@H]1O[C@@H](O[C@H]2[C@H](O[C@H]3C[C@]4(C)[C@H](C[C@@H](O)[C@@H]5[C@@H]([C@]6(C)CC[C@@H](C(C)(C)O)O6)CC[C@]54C)[C@@]4(C)CC[C@H](O)C(C)(C)[C@H]34)O[C@H](CO)[C@@H](O)[C@@H]2O)[C@H](O)[C@H](O)[C@H]1O,,Activity (SK-N-SH [2]): 103%; Activity (SK-N-SH [3]): Toxic
CC(C)=CCC[C@](C)(O[C@@H]1O[C@H](CO)[C@@H](O)[C@H](O)[C@H]1O)[C@H]1CC[C@]2(C)[C@@H]1[C@H](O)C[C@@H]1[C@@]3(C)CC[C@H](O)C(C)(C)[C@@H]3[C@@H](O[C@@H]3O[C@H](CO)[C@@H](O)[C@H](O)[C@H]3O[C@@H]3O[C@H](CO)[C@@H](O)[C@H](O)[C@H]3O)C[C@]12C,96.6%,
CC(=O)OC[C@H]1O[C@@H](O[C@H]2C[C@]3(C)[C@H](C[C@@H](O)[C@@H]4[C@@H]([C@]5(C)CC[C@@H](C(C)(C)O)O5)CC[C@]43C)[C@@]3(C)CC[C@H](O)C(C)(C)[C@H]23)[C@H](O[C@@H]2OC[C@@H](O)[C@H](O)[C@H]2O)[C@@H](O)[C@@H]1O [GINSENOSIDE R2],97%,
CC(C)=CCC[C@](C)(O[C@@H]1O[C@H](CO[C@@H]2O[C@H](CO)[C@@H](O)[C@H](O)[C@H]2O)[C@@H](O)[C@H](O)[C@H]1O)[C@H]1CC[C@]2(C)[C@@H]1[C@H](O)C[C@@H]1[C@@]3(C)CC[C@H](O[C@@H]4O[C@H](CO)[C@@H](O)[C@H](O)[C@H]4O[C@@H]4O[C@H](CO)[C@@H](O)[C@H](O)[C@H]4O)C(C)(C)[C@@H]3CC[C@]12C [GINSENOSIDE RB1],178%,Activity (SK-N-SH [4]): 0.93
CC(C)=CCC[C@](C)(O[C@@H]1O[C@H](CO[C@@H]2OC[C@@H](O)[C@H](O)[C@H]2O)[C@@H](O)[C@H](O)[C@H]1O)[C@H]1CC[C@]2(C)[C@@H]1[C@H](O)C[C@@H]1[C@@]3(C)CC[C@H](O[C@@H]4O[C@H](CO)[C@@H](O)[C@H](O)[C@H]4O[C@@H]4O[C@H](CO)[C@@H](O)[C@H](O)[C@H]4O)C(C)(C)[C@@H]3CC[C@]12C [GINSENOSIDE RB3],228%,Activity (SK-N-SH [4]): 0.8
CC(C)=CCC[C@](C)(O[C@@H]1O[C@H](CO)[C@@H](O)[C@H](O)[C@H]1O)[C@H]1CC[C@]2(C)[C@@H]1[C@H](O)C[C@@H]1[C@@]3(C)CC[C@H](O)C(C)(C)[C@@H]3[C@@H](O[C@@H]3O[C@H](CO)[C@@H](O)[C@H](O)[C@H]3O[C@@H]3O[C@@H](C)[C@H](O)[C@@H](O)[C@H]3O)C[C@]12C [GINSENOSIDE RE],83.5%,
CC(C)=CCC[C@](C)(O[C@@H]1O[C@H](CO)[C@@H](O)[C@H](O)[C@H]1O)[C@H]1CC[C@]2(C)[C@@H]1[C@H](O)C[C@@H]1[C@@]3(C)CC[C@H](O)C(C)(C)[C@@H]3[C@@H](O[C@@H]3O[C@H](CO)[C@@H](O)[C@H](O)[C@H]3O)C[C@]12C [GINSENOSIDE RG1],107.3%,
CC(C)(O)[C@@H]1CC[C@@](C)([C@H]2CC[C@]3(C)[C@@H]2[C@H](O)C[C@@H]2[C@@]4(C)CC[C@H](O)C(C)(C)[C@@H]4[C@@H](O[C@@H]4O[C@H](CO)[C@@H](O)[C@H](O)[C@H]4O[C@@H]4OC[C@@H](O)[C@H](O)[C@H]4O)C[C@]23C)O1 [MAJONOSIDE R2],109.6%,
CC(C)=CCC[C@](C)(O[C@@H]1O[C@H](CO[C@@H]2O[C@H](CO)[C@@H](O)[C@H](O)[C@H]2O)[C@@H](O)[C@H](O)[C@H]1O)[C@H]1CC[C@]2(C)[C@@H]1[C@H](O)C[C@@H]1[C@@]3(C)CC[C@H](O[C@@H]4O[C@H](CO)[C@@H](O)[C@H](O)[C@H]4O[C@@H]4O[C@H](CO)[C@@H](O)[C@H](O)[C@H]4O[C@@H]4OC[C@@H](O)[C@H](O)[C@H]4O)C(C)(C)[C@@H]3CC[C@]12C [NOTOGINSENOSIDE FA],147%,Activity (SK-N-SH [4]): 0.53
CC(C)=CCC[C@](C)(O[C@@H]1O[C@H](CO)[C@@H](O)[C@H](O)[C@H]1O)[C@H]1CC[C@]2(C)[C@@H]1[C@H](O)C[C@@H]1[C@@]3(C)CC[C@H](O)C(C)(C)[C@@H]3[C@@H](O[C@@H]3O[C@H](CO)[C@@H](O)[C@H](O)[C@H]3O[C@@H]3OC[C@@H](O)[C@H](O)[C@H]3O)C[C@]12C [NOTOGINSENOSIDE R1],84.6%,
CC(=O)OC[C@H]1O[C@@H](O[C@H]2C[C@]3(C)[C@H](C[C@@H](O)[C@@H]4[C@@H]([C@]5(C)CC[C@@H](C(C)(C)O)O5)CC[C@]43C)[C@@]3(C)CC[C@H](O)C(C)(C)[C@H]23)[C@H](O[C@@H]2O[C@H](C)[C@@H](O)[C@H](O)[C@@H]2O)[C@@H](O)[C@@H]1O [VINA-GINSENOSIDE R1],82.2%,
